Laboratory results published in ChEMBL document CHEMBL3804827, “Synthesis, biological evaluation and structure-activity relationship of 2-styrylquinazolones as anti-tubercular agents” (Bioorg Med Chem Lett, 2016).
Converted amounts (≈) assume the structure as drawn.

Tests used:
[1] = tested on: Mycobacterium tuberculosis; assay: Antimycobacterial activity against Mycobacterium tuberculosis H37Rv ATCC 27294 after 7 days by Alamar blue assay; assay type: functional; details: H37Rv ATCC 27294, 168 h
[2] = Selectivity index, ratio of CC50 for African green monkey Vero cells to IC90 for Mycobacterium tuberculosis H37Rv ATCC 27294; assay type: toxicity, cell-based; details: read-out: Selectivity Index
[3] = Selectivity index, ratio of cytotoxicity against HEK293T cells to MIC for Mycobacterium tuberculosis H37Rv ATCC 27294; assay type: toxicity, cell-based, HEK-293T; details: human, read-out: Selectivity Index
Procedure, shortened: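 HEK-293T human embryonic kidney cells were exposed to 50 µg/mL and read by MTT as % inhibition. The index relates this cytotoxicity to the MIC against M. tuberculosis H37Rv ATCC 27294, defined as 99% growth inhibition.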

[4] = tested on: Mycobacterium tuberculosis; assay: Antimycobacterial activity against Mycobacterium tuberculosis H37Rv ATCC 27294 after 28 days by two fold serial dilution method; assay type: functional; details: H37Rv ATCC 27294, 672 h
Procedure, shortened: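 M. tuberculosis H37Rv (ATCC 27294) in vitro; MIC taken as the lowest concentration in µg/mL giving 99% growth inhibition. Determined in triplicate at pH 7.4, with standard drugs (INH, R, E, Z, Cfx) run alongside.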

Staphylococcus aureus = assay: Antibacterial activity against Staphylococcus aureus NRS70 after 16 to 20 hrs by two-fold serial dilution method; assay type: functional

O=c1c2ccccc2nc(/C=C/c2ccc([N+](=O)[O-])o2)n1CCCO
IC90 [1]: < 0.1 µg/mL | selectivity ratio [2]: > 150

O=c1c2ccccc2nc(/C=C/c2ccccc2)n1-c1ccccc1
selectivity ratio [3]: > 16 | MIC99 [4]: 3.12 µg/mL (≈ 9.63 µM)

COc1ccc(/C=C/c2nc3ccccc3c(=O)n2-c2ccc(C)cc2)cc1
MIC99 [4]: 12.5 µg/mL (≈ 33.9 µM)

O=c1c2ccccc2nc(/C=C/c2ccc(Cl)cc2)n1-c1ccccc1
MIC99 [4]: 12.5 µg/mL (≈ 34.8 µM)

COc1ccc(/C=C/c2nc3ccccc3c(=O)n2-c2ccc(SC)cc2)cc1
MIC99 [4]: > 25 µg/mL

O=c1c2ccccc2nc(/C=C/c2ccccc2)n1-c1ccc(F)cc1
MIC99 [4]: 25 µg/mL (≈ 73 µM)

CSc1ccc(-n2c(/C=C/c3ccc(N(C)C)cc3)nc3ccccc3c2=O)cc1
MIC99 [4]: 12.5 µg/mL (≈ 30.2 µM)

CSc1ccc(-n2c(/C=C/c3ccc(F)cc3)nc3ccccc3c2=O)cc1
MIC99 [4]: 12.5 µg/mL (≈ 32.2 µM)

O=c1c2ccccc2nc(/C=C/c2ccc(F)cc2)n1-c1ccc(Cl)cc1
selectivity ratio [3]: > 8 | MIC99 [4]: 6.25 µg/mL (≈ 16.6 µM)

O=c1c2ccccc2nc(/C=C/c2cccs2)n1-c1ccccc1
selectivity ratio [3]: < 16 | MIC99 [4]: 3.12 µg/mL (≈ 9.46 µM)

O=c1c2ccccc2nc(/C=C/c2ccccc2)n1-c1ccc(Cl)cc1
MIC99 [4]: 12.5 µg/mL (≈ 34.8 µM)

O=c1c2ccccc2nc(/C=C/c2ccc([N+](=O)[O-])o2)n1-c1cccc(O)c1
IC90 [1]: 1.02 µg/mL (≈ 2.72 µM) | selectivity ratio [2]: > 14.7

O=c1c2ccccc2nc(/C=C/c2ccc(Cl)cc2)n1-c1ccc(Cl)cc1
MIC99 [4]: > 25 µg/mL

O=c1c2ccccc2nc(/C=C/c2c(O)cccc2O)n1-c1ccccc1
selectivity ratio [3]: > 8 | MIC99 [4]: 6.25 µg/mL (≈ 17.5 µM)

O=c1c2ccccc2nc(/C=C/c2ccccc2)n1-c1ccc(Br)cc1
selectivity ratio [3]: > 8 | MIC99 [4]: 6.25 µg/mL (≈ 15.5 µM)

COc1cc(/C=C/c2nc3ccccc3c(=O)n2-c2ccccc2)cc(OC)c1OC
selectivity ratio [3]: > 64 | MIC99 [4]: 0.78 µg/mL (≈ 1.88 µM)

Cc1ccc(-n2c(/C=C/c3ccc(F)cc3)nc3ccccc3c2=O)cc1
MIC99 [4]: > 25 µg/mL

COc1ccc(-n2c(/C=C/c3ccccc3)nc3ccccc3c2=O)cc1
selectivity ratio [3]: > 32 | MIC99 [4]: 1.56 µg/mL (≈ 4.4 µM)

O=c1c2ccccc2nc(/C=C/c2ccc(Cl)cc2)n1-c1ccc(F)cc1
MIC99 [4]: 12.5 µg/mL (≈ 33.2 µM)

COc1ccc(-n2c(/C=C/c3cccs3)nc3ccccc3c2=O)cc1
selectivity ratio [3]: > 32 | MIC99 [4]: 1.56 µg/mL (≈ 4.33 µM)

COc1cc(-n2c(/C=C/c3cccs3)nc3ccccc3c2=O)cc(OC)c1OC
selectivity ratio [3]: < 8 | MIC99 [4]: 6.25 µg/mL (≈ 14.9 µM)

COc1ccc(/C=C/c2nc3ccccc3c(=O)n2-c2ccc(OC)cc2)cc1
selectivity ratio [3]: > 32 | MIC99 [4]: 1.56 µg/mL (≈ 4.06 µM)

CSc1ccc(-n2c(/C=C/c3ccc(Cl)cc3)nc3ccccc3c2=O)cc1
MIC99 [4]: 12.5 µg/mL (≈ 30.9 µM)

COc1cc(-n2c(/C=C/c3ccco3)nc3ccccc3c2=O)cc(OC)c1OC
selectivity ratio [3]: > 16 | MIC99 [4]: 3.12 µg/mL (≈ 7.73 µM)

CSc1ccc(/C=C/c2nc3ccccc3c(=O)n2-c2ccccc2)cc1
selectivity ratio [3]: < 16 | MIC99 [4]: 3.12 µg/mL (≈ 8.44 µM)

Cc1ccc(/C=C/c2nc3ccccc3c(=O)n2-c2ccc(C)cc2)cc1
selectivity ratio [3]: > 16 | MIC99 [4]: 3.12 µg/mL (≈ 8.87 µM)

COc1cc(-n2c(/C=C/c3ccccc3)nc3ccccc3c2=O)cc(OC)c1OC
selectivity ratio [3]: > 64 | MIC99 [4]: 0.78 µg/mL (≈ 1.88 µM)

COc1ccc(/C=C/c2nc3ccccc3c(=O)n2-c2ccccc2)cc1
MIC99 [4]: 12.5 µg/mL (≈ 35.3 µM)

O=c1c2ccccc2nc(/C=C/c2ccc(F)cc2)n1-c1ccc(Br)cc1
MIC99 [4]: 6.25 µg/mL (≈ 14.8 µM)

COc1cc(-n2c(/C=C/c3ccc(SC)cc3)nc3ccccc3c2=O)cc(OC)c1OC
selectivity ratio [3]: > 125 | MIC99 [4]: 0.4 µg/mL (≈ 0.869 µM)

O=c1c2ccccc2nc(/C=C/c2ccc(F)cc2)n1-c1ccccc1
MIC99 [4]: 25 µg/mL (≈ 73 µM)

O=c1c2ccccc2nc(/C=C/c2ccc(OCc3ccccc3)cc2)n1-c1ccccc1
MIC99 [4]: 12.5 µg/mL (≈ 29 µM)

COc1ccc(-n2c(/C=C/c3ccco3)nc3ccccc3c2=O)cc1
selectivity ratio [3]: < 8 | MIC99 [4]: 6.25 µg/mL (≈ 18.1 µM)

COc1cc(/C=C/c2nc3ccccc3c(=O)n2-c2ccc(SC)cc2)cc(OC)c1OC
MIC99 [4]: > 25 µg/mL

N#Cc1ccc(/C=C/c2nc3ccccc3c(=O)n2-c2cccc(C(=O)O)c2)cc1
MIC (Staphylococcus aureus): 2 µg/mL (≈ 5.08 µM)

O=c1c2ccccc2nc(/C=C/c2ccco2)n1-c1ccccc1
MIC99 [4]: 12.5 µg/mL (≈ 39.8 µM)

O=c1c2ccccc2nc(/C=C/c2ccc(F)cc2)n1-c1ccc(F)cc1
MIC99 [4]: > 25 µg/mL

COc1cc(-n2c(/C=C/c3ccc(Cl)cc3)nc3ccccc3c2=O)cc(OC)c1OC
selectivity ratio [3]: > 16 | MIC99 [4]: 3.12 µg/mL (≈ 6.96 µM)

O=c1c2ccccc2nc(/C=C/c2ccc(Cl)cc2)n1-c1ccc(Cc2ccccc2)cc1
MIC99 [4]: 3.12 µg/mL (≈ 6.96 µM)

COc1ccc(/C=C/c2nc3ccccc3c(=O)n2-c2cc(OC)c(OC)c(OC)c2)cc1
MIC99 [4]: 12.5 µg/mL (≈ 28.1 µM)

Cc1ccc(-n2c(/C=C/c3ccccc3)nc3ccccc3c2=O)cc1
MIC99 [4]: > 25 µg/mL

Cc1ccc(-n2c(/C=C/c3ccc(Cl)cc3)nc3ccccc3c2=O)cc1
MIC99 [4]: 25 µg/mL (≈ 67.1 µM)

Cc1ccc(/C=C/c2nc3ccccc3c(=O)n2-c2ccc(F)cc2)cc1
selectivity ratio [3]: > 8 | MIC99 [4]: 6.25 µg/mL (≈ 17.5 µM)

CSc1ccc(-n2c(/C=C/c3ccc(OC(C)=O)cc3)nc3ccccc3c2=O)cc1
MIC99 [4]: 6.25 µg/mL (≈ 14.6 µM)

COc1ccc(-n2c(/C=C/c3ccc(Cl)cc3)nc3ccccc3c2=O)cc1
selectivity ratio [3]: < 16 | MIC99 [4]: 3.12 µg/mL (≈ 8.04 µM)

COc1cc(-n2c(/C=C/c3ccc(F)cc3)nc3ccccc3c2=O)cc(OC)c1OC
selectivity ratio [3]: > 8 | MIC99 [4]: 6.25 µg/mL (≈ 14.5 µM)

CSc1ccc(-n2c(/C=C/c3ccccc3)nc3ccccc3c2=O)cc1
selectivity ratio [3]: > 64 | MIC99 [4]: 0.78 µg/mL (≈ 2.11 µM)

CSc1ccc(-n2c(/C=C/c3ccco3)nc3ccccc3c2=O)cc1
selectivity ratio [3]: > 8 | MIC99 [4]: 6.25 µg/mL (≈ 17.3 µM)

CSc1ccc(-n2c(/C=C/c3cccs3)nc3ccccc3c2=O)cc1
selectivity ratio [3]: > 8 | MIC99 [4]: 6.25 µg/mL (≈ 16.6 µM)

CC[C@@H](CO)NCCN[C@@H](CC)CO [ETHAMBUTOL]
MIC99 [4]: 1.56 µg/mL (≈ 7.64 µM)

NNC(=O)c1ccncc1 [ISONIAZID]
MIC99 [4]: 0.098 µg/mL (≈ 0.715 µM)

NC(=O)c1cnccn1 [PYRAZINAMIDE]
MIC99 [4]: 6.25 µg/mL (≈ 50.8 µM)

CO[C@H]1/C=C/O[C@@]2(C)Oc3c(C)c(O)c4c(O)c(c(/C=N/N5CCN(C)CC5)c(O)c4c3C2=O)NC(=O)/C(C)=C\C=C\[C@H](C)[C@H](O)[C@@H](C)[C@@H](O)[C@@H](C)[C@H](OC(C)=O)[C@@H]1C [RIFAMPIN]
MIC99 [4]: 0.197 µg/mL (≈ 0.239 µM)
